Laboratory results from ChEMBL document CHEMBL1122780, “Trequinsin, a potent new antihypertensive vasodilator in the series of 2-(arylimino)-3-alkyl-9,10-dimethoxy-3,4,6,7-tetrahydro-2H-py rim ido [6,1-a]isoquinolin-4-ones” (J Med Chem, 1984).

How the values were obtained:
Felis catus [1] = experiment: Dose estimated to produce 25 mm Hg fall in mean systemic blood pressure of anesthetized cat at 10 min after administration; assay type: functional
Rattus norvegicus [2] = experiment: Difference in systolic blood pressure of SH rats observed prior to the first application and 2 hr after the fifth application at the oral dose of 5 mg/kg was expressed as Delta BP; assay type: functional, Artery
In short: (§1)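 Male spontaneously hypertensive rats (Wistar–Okamoto, 250–300 g, 12–16 weeks), conscious. Dosed orally once daily for 5 days in 0.9% NaCl or 0.5% carboxymethylcellulose (10 mL/kg); vehicle control group. Rats warmed at 37–38 °C for 10 min, then systolic pressure taken by tail-cuff (piezoelectric pulse detection). ΔBP = pre-first-dose minus 2 h after fifth dose; mean ± SEM, six animals.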

Rattus norvegicus [3] = experiment: Difference in systolic blood pressure of SH rats observed prior to the first application and 2 hr after the fifth application at the oral dose of 25 mg/kg was expressed as Delta BP; assay type: functional, Artery; in short: as §1
Felis catus [4] = experiment: Blood pressure lowering activity in anesthetized cats after intravenous administration of […] of compound; assay type: functional
[5] = Compound was tested for toxicity in mice after intraperitoneal administration; assay type: organism-based; conditions: mouse, in vivo, ip
In short: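 Mice (18–22 g), either sex. Compound dissolved in distilled water or suspended in 0.5% (carboxymethyl)cellulose and given ip at 10, 30, 100, 300 and 1000 mg/kg, 1 mL/100 g body weight. Animals observed for 48 h; approximate LD50 calculated by the Campbell and Richter method.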

Rattus norvegicus [6] = experiment: Delta BP refers to difference in systolic blood pressure of SH rats observed prior to the first application and 2 hr after the fifth application at the oral dose of 3 mg/kg; assay type: functional, Artery; in short: as §1
Rattus norvegicus [7] = experiment: Difference in systolic blood pressure of SH rats observed prior to the first application and 2 hr after the fifth application at the oral dose of 10 mg/kg was expressed as Delta BP; assay type: functional, Artery; in short: as §1

| Compound | ED25 (Felis catus [1]) | also measured |
| --- | --- | --- |
| CCc1cccc(C(C)C)c1Nc1cc2n(c(=O)n1)CCc1cc(OC)c(OC)cc1-2.Cl | 3 mg/kg | – |
| COc1cc2c(cc1OC)-c1cc(=Nc3c(C)cccc3C(C)C)n(C)c(=O)n1CC2.Cl | 1 mg/kg | Delta blood pressure (Rattus norvegicus [2]): 0 mmHg |
| COc1cc2c(cc1OC)-c1cc(Nc3ccccc3Cl)nc(=O)n1CC2.Cl | 1.4 mg/kg | Delta blood pressure (Rattus norvegicus [3]): 0 mmHg |
| COc1cc2c(cc1OC)-c1cc(=Nc3ccc(C)cc3C)n(C)c(=O)n1CC2.Cl | 10 mg/kg | – |
| COc1cc2c(cc1OC)-c1cc(Nc3c(C)cccc3C(C)(C)C)nc(=O)n1CC2.Cl | 1.8 mg/kg | Delta blood pressure (Rattus norvegicus [3]): 0 mmHg |
| CCn1c(=Nc2c(C)cc(C)cc2C)cc2n(c1=O)CCc1cc(OC)c(OC)cc1-2.Cl | 0.1 mg/kg | Delta blood pressure (Rattus norvegicus [2]): -20 mmHg; ED25 (Felis catus [4]): 0.025 mg/kg; LD50 [5]: 65 mg/kg |
| CCc1cccc(C(C)CC)c1N=c1cc2n(c(=O)n1C)CCc1cc(OC)c(OC)cc1-2.Cl (centres undefined) | 3.5 mg/kg | Delta blood pressure (Rattus norvegicus [3]): -20 mmHg |
| COc1cc2c(cc1OC)-c1cc(N(C)c3c(C)cc(C)cc3C)nc(=O)n1CC2.Cl | 0.03 mg/kg | Delta blood pressure (Rattus norvegicus [2]): -45 mmHg; ED25 (Felis catus [4]): 0.03 mg/kg; LD50 [5]: 27 mg/kg |
| COc1cc(Nc2cc3n(c(=O)n2)CCc2cc(OC)c(OC)cc2-3)cc(OC)c1.Cl | 3.4 mg/kg | – |
| COc1cc2c(cc1OC)-c1cc(Nc3cc(OC)c(OC)c(OC)c3)nc(=O)n1CC2.Cl | 0.8 mg/kg | – |
| COc1cc2c(cc1OC)-c1cc(Nc3c(Cl)cc(Cl)cc3Cl)nc(=O)n1CC2.Cl | 0.5 mg/kg | – |
| COc1cc2c(cc1OC)-c1cc(Nc3ccc(C)c(Cl)c3Cl)nc(=O)n1CC2.Cl | 5 mg/kg | Delta blood pressure (Rattus norvegicus [3]): -19 mmHg |
| COc1cc2c(cc1OC)-c1cc(Nc3c(C)cc(C)cc3C)nc(=O)n1CC2.Cl | 0.2 mg/kg | Delta blood pressure (Rattus norvegicus [2]): -37 mmHg; ED25 (Felis catus [4]): 0.2 mg/kg; LD50 [5]: 82.5 mg/kg |
| COc1cc2c(cc1OC)-c1cc(=Nc3c(C)cc(C)cc3C)n(CP(C)(C)=O)c(=O)n1CC2.Cl | 0.1 mg/kg | Delta blood pressure (Rattus norvegicus [2]): -33 mmHg; ED25 (Felis catus [4]): 0.5 mg/kg; LD50 [5]: 65 mg/kg |
| COc1cc2c(cc1OC)-c1cc(Nc3c(C)cccc3C(C)C)nc(=O)n1CC2.Cl | 2.2 mg/kg | – |
| COc1cc2c(cc1OC)-c1cc(=Nc3c(F)cccc3F)n(CP(C)(C)=O)c(=O)n1CC2.Cl | 0.4 mg/kg | Delta blood pressure (Rattus norvegicus [3]): 0 mmHg |
| CCOc1ccccc1Nc1cc2n(c(=O)n1)CCc1cc(OC)c(OC)cc1-2.Cl | 1.2 mg/kg | Delta blood pressure (Rattus norvegicus [3]): -27 mmHg |
| CCOc1ccc(Nc2cc3n(c(=O)n2)CCc2cc(OC)c(OC)cc2-3)cc1.Cl | 50 mg/kg | – |
| COc1cc2c(cc1OC)-c1cc(Nc3c(F)cccc3F)nc(=O)n1CC2 | 3.5 mg/kg | Delta blood pressure (Rattus norvegicus [3]): 0 mmHg |
| COc1cc2c(cc1OC)-c1cc(=Nc3c(C)cccc3C)n(C)c(=O)n1CC2 | 3.5 mg/kg | – |
| CCN(c1cc2n(c(=O)n1)CCc1cc(OC)c(OC)cc1-2)c1c(C)cc(C)cc1C | 0.025 mg/kg | ED25 (Felis catus [4]): 0.1 mg/kg; Delta blood pressure (Rattus norvegicus [6]): -13 mmHg; LD50 [5]: 65 mg/kg |
| COc1cc2c(cc1OC)-c1cc(Nc3ccc(Cl)cc3Cl)nc(=O)n1CC2 | 1 mg/kg | Delta blood pressure (Rattus norvegicus [3]): 0 mmHg |

| Compound | ED25 (Felis catus [1]) | also measured |
| --- | --- | --- |
| COc1cc2c(cc1OC)-c1cc(Nc3ccc(C)c(C)c3)nc(=O)n1CC2 | 10 mg/kg | – |
| COc1cc2c(cc1OC)-c1cc(=Nc3c(C)cc(C)cc3C)n(C(C)C)c(=O)n1CC2 | 0.1 mg/kg | Delta blood pressure (Rattus norvegicus [7]): -34 mmHg |
| COc1cc2c(cc1OC)-c1cc(Nc3cc(C)cc(C)c3)nc(=O)n1CC2 | 3 mg/kg | – |
| COc1cc2c(cc1OC)-c1cc(=Nc3c(Cl)cc(Cl)cc3Cl)n(C)c(=O)n1CC2 | 3 mg/kg | Delta blood pressure (Rattus norvegicus [3]): -21 mmHg |
| COc1cc2c(cc1OC)-c1cc(N(CP(C)(C)=O)c3c(F)cccc3F)nc(=O)n1CC2 | 2.4 mg/kg | Delta blood pressure (Rattus norvegicus [3]): 0 mmHg |
| COc1cc2c(cc1OC)-c1cc(Nc3ccc(O)cc3)nc(=O)n1CC2 | 10 mg/kg | – |
| COc1cc2c(cc1OC)-c1cc(Nc3ccc(C)cc3C)nc(=O)n1CC2 | 1 mg/kg | Delta blood pressure (Rattus norvegicus [3]): -41 mmHg |
| COc1cc2c(cc1OC)-c1cc(Nc3ccc(C)c(N)c3)nc(=O)n1CC2 | 2.4 mg/kg | – |
| CCc1ccccc1Nc1cc2n(c(=O)n1)CCc1cc(OC)c(OC)cc1-2 | 10 mg/kg | – |
| COc1ccc(OC)c(Nc2cc3n(c(=O)n2)CCc2cc(OC)c(OC)cc2-3)c1 | 50 mg/kg | – |
| COc1cc2c(cc1OC)-c1cc(N(c3c(C)cc(C)cc3C)C(C)C)nc(=O)n1CC2 | 0.5 mg/kg | Delta blood pressure (Rattus norvegicus [2]): -37 mmHg |
| COc1cc2c(cc1OC)-c1cc(Nc3ccccc3C(=O)O)nc(=O)n1CC2 | 50 mg/kg | – |
| COc1cc2c(cc1OC)-c1cc(Nc3c(Cl)cccc3Cl)nc(=O)n1CC2 | 2 mg/kg | – |
| CCCCN(c1cc2n(c(=O)n1)CCc1cc(OC)c(OC)cc1-2)c1c(C)cc(C)cc1C | 0.08 mg/kg | – |
| COc1cc2c(cc1OC)-c1cc(Nc3c(C)cccc3C)nc(=O)n1CC2 | 0.1 mg/kg | Delta blood pressure (Rattus norvegicus [2]): -27 mmHg |
| COc1cc2c(cc1OC)-c1cc(Nc3ccc(Cl)cc3)nc(=O)n1CC2 | 50 mg/kg | – |
| COc1cc2c(cc1OC)-c1cc(N(C(C)=O)c3c(C)cc(C)cc3C)nc(=O)n1CC2 | 0.25 mg/kg | Delta blood pressure (Rattus norvegicus [7]): -24 mmHg; ED25 (Felis catus [4]): 0.25 mg/kg; LD50 [5]: 825 mg/kg |
| COc1cc2c(cc1OC)-c1cc(=Nc3c(F)cccc3F)n(C)c(=O)n1CC2 | 0.5 mg/kg | Delta blood pressure (Rattus norvegicus [7]): 0 mmHg |
| COc1cc2c(cc1OC)-c1cc(Nc3cccc(C(F)(F)F)c3)nc(=O)n1CC2 | 2 mg/kg | – |
| N/N=c1\[nH][nH]/c(=N\N)c2ccccc12 [DIHYDRALAZINE] | 1 mg/kg | Delta blood pressure (Rattus norvegicus [2]): -60 mmHg |
| Nc1cc(N2CCCCC2)nc(N)[n+]1[O-] [MINOXIDIL] | 1.2 mg/kg | Delta blood pressure (Rattus norvegicus [2]): -51.2 mmHg |
